Assay results from paper PMC4593509 (Medicinal chemistry research : an international journal for …, 2015).
Where two headings read alike, the source gives them in different places.

Columns and labels:
HCC827 = assay: MTT assay, cell viability after 72 h; format: cell-based, human; details: read-out: IC50 (at day 3)
In short: (§1)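 Cells were kept in RPMI-1640 with 10% FBS at 37 °C and 5% CO₂, grown to confluency, seeded at 5,000–7,000 per well, and incubated 24 h. Medium was replaced with medium holding test compound, diluted from a 1% DMSO/water suspension, in six replicates each in triplicate. After 72 h, MTT in PBS was added for 4 h. Medium was then removed, formazan dissolved in DMSO, and OD read at 540 nm.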

NCI-H1975 = assay: MTT assay, cell viability after 72 h; format: cell-based, human; details: read-out: IC50 (at day 3)
In short: as §1

NCI-H460 = assay: MTT assay, cell viability after 72 h; format: cell-based, human; details: read-out: IC50 (at day 3)
In short: as §1

[1] = test system: NSCLC cell lines NCI-H460, NCI-H1975, and HCC827; assay: MTT assay, values stated for the whole panel of NSCLC cell lines; format: cell-based, human; details: for IC50: Homo sapiens, 72 h, read-out: IC50 values against the panel of cancer cell lines
In short: as §1

[2] = Water solubility from a filtered saturated solution, by weight; format: physicochemical; details: for solubility: thermodynamic from solid
NCI-H460 cell line = assay: Annexin V; format: cell-based, human; details: H460 cells
In short: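 NCI-H460 cells were seeded at 1×10^5 per well and left to adhere overnight. Test compound or cisplatin (40 µM) was diluted into medium from a 1% DMSO/water solution, and untreated controls got fresh medium, with 2 wells per treatment. After exposure, cells were washed twice in cold PBS and stained with FITC-Annexin V and PI in 1× binding buffer for 15 min at room temperature in the dark. Imaging used fluorescence microscopy at 10× and 20×.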

[3] = test system: PARP and caspase-3 in NCI-H460 cells; assay: Western blotting of apoptotic proteins caspase-3 and PARP; format: cell-based, human; details: 5 μM
In short: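 Confluent NCI-H460 cells, seeded at 1×10^5 per well in RPMI-1640 with 10% FBS and 1% pen-strep, were serum-starved 24 h, then treated. Cells were lysed in ice-cold Tris pH 7.5/Triton X-100 buffer with protease/phosphatase inhibitors. Equal lysate amounts were run on 4–12% SDS-PAGE and moved to PVDF, then probed with PARP, caspase-3 and GAPDH antibodies (1:1,000, 4 °C overnight) and HRP anti-rabbit (1:5,000). Detection was by ECL, with GAPDH reprobe for normalization and cisplatin lysates as control.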

[4] = treatment 6 h, IC23 and cisplatin at 40 μM

`CCCCCCn1c[n+](Cc2ccc3ccccc3c2)c(Cl)c1Cl.[Br-]` [Compound 6, 4,5-dichloro-1-hexyl-3-(naphthalen-2-ylmethyl)-imidazolium bromide] showed an IC50 (HCC827; Homo sapiens, HCC827, 72 h) of 8 µM, an IC50 (NCI-H1975; Homo sapiens, NCI-H1975, 72 h) of 5 µM and an IC50 (NCI-H460; Homo sapiens, NCI-H460, 72 h) of 5 µM. It also gave an IC50 [1] of no more than 10 µM and a solubility ([2]; water) of 1400 µg/mL.
Molecule `c1ccc2cc(Cn3c[n+](Cc4ccc5ccccc5c4)c4ccccc43)ccc2c1` [Compound 13, 1,3-bis(naphthalen-2-ylmethyl)benzimidazolium bromide] has an IC50 (HCC827; Homo sapiens, HCC827, 72 h) of 5 µM, an IC50 (NCI-H1975; Homo sapiens, NCI-H1975, 72 h) of 4 µM and an IC50 (NCI-H460; Homo sapiens, NCI-H460, 72 h) of 3 µM.
For `Clc1c(Cl)[n+](Cc2ccccc2)cn1Cc1ccccc1` [Compound 10, 1,3-dibenzyl-4,5-dichloroimidazolium bromide], the IC50 (HCC827; Homo sapiens, HCC827, 72 h) was greater than 30 µM, the IC50 (NCI-H1975; Homo sapiens, NCI-H1975, 72 h) was greater than 30 µM and the IC50 (NCI-H460; Homo sapiens, NCI-H460, 72 h) was greater than 30 µM.
In the case of `Cn1c(=O)c2c(n(C)c[n+]2Cc2ccc3ccccc3c2)n(C)c1=O.[I-]` [Compound 15, 1,3,9-trimethyl-7-(naphthalen-2-ylmethyl)xanthinium iodide], the IC50 (HCC827; HCC827, 72 h exposure, MTT) is reported as greater than 30 µM, the IC50 (NCI-H1975; NCI-H1975, 72 h exposure, MTT) is reported as greater than 30 µM and the IC50 (NCI-H460; NCI-H460, 72 h exposure, MTT) is reported as greater than 30 µM. For the same molecule, the “anti-tumor activity against the three cell lines” value ([1]; NCI-H460, NCI-H1975, HCC827, result in words) was “no observable anti-tumor activity” and the H2O solubility ([2]; water, saturated solution stirred for several hours, filtered) was 2600 µg/mL.
Molecule `CC(C)n1c[n+](Cc2ccc3ccccc3c2)c(Cl)c1Cl.[Br-]` [Compound 3, 4,5-dichloro-1-isopropyl-3-(naphthalen-2-ylmethyl)imidazolium bromide] has an IC50 (HCC827; Homo sapiens, HCC827, 72 h) greater than 30 µM, an IC50 (NCI-H1975; Homo sapiens, NCI-H1975, 72 h) of 20 µM and an IC50 (NCI-H460; Homo sapiens, NCI-H460, 72 h) greater than 30 µM. For the same molecule, the IC50 [1] was no less than 19 µM and the solubility ([2]; water) was 10800 µg/mL.
Molecule `Clc1ncn(CCc2cccc3ccccc23)c1Cl` [Compound 16, 4,5-dichloro-1-(2-(naphthalen-1-yl)ethyl)-imidazole] has an IC50 (HCC827; HCC827, 72 h exposure, MTT) greater than 30 µM, an IC50 (NCI-H1975; NCI-H1975, 72 h exposure, MTT) greater than 30 µM and an IC50 (NCI-H460; NCI-H460, 72 h exposure, MTT) greater than 30 µM.
For `CCCCCCCCCCCCn1c[n+](Cc2ccc3ccccc3c2)c(Cl)c1Cl` [Compound 9, 4,5-dichloro-1-dodecyl-3-(naphthalen-2-ylmethyl)-imidazolium bromide], the IC50 (NCI-H1975; Homo sapiens, NCI-H1975, 72 h) was 4 µM, the IC50 (NCI-H460; Homo sapiens, NCI-H460, 72 h) was 5 µM and the IC50 [1] was no more than 10 µM.
With `Clc1c(Cl)[n+](Cc2ccc3ccccc3c2)cn1Cc1ccc2ccccc2c1.[Br-]` [IC23, 4,5-dichloro-1,3-bis (naphthalen-2-ylmethyl)imidazolium bromide] the “stage of apoptosis (Annexin V / PI)” value (NCI-H460 cell line; treatment 1 h, IC23 at 40 μM) was “early stage of apoptosis”, the “stage of apoptosis (Annexin V / PI)” value (NCI-H460 cell line; treatment 3 h, IC23 at 40 μM) was “latestage apoptotic cells” and the “stage of apoptosis (Annexin V / PI)” value (NCI-H460 cell line; [4]) was “end stage of apoptosis”. For the same molecule, the IC50 (HCC827; Homo sapiens, HCC827, 72 h) was 8 µM, the PARP cleavage ([3]; H460 cell lysates, 12 h) was “presence of cleaved PARP” and the “levels of procaspase-3” value ([3]; H460 cell lysates, 12 h) was “substantial reduction”. For the same molecule, the “PARP-1 and procaspase-3 cleavage” value ([3]; H460 cells, 1 h) was “little PARP-1 and procaspase-3 cleavage”, the IC50 (NCI-H1975; Homo sapiens, NCI-H1975, 72 h) was 6 µM and the IC50 (NCI-H460; Homo sapiens, NCI-H460, 72 h) was 5 µM. The solubility ([2]; water) was less than 100 µg/mL.
Work on `Clc1c(Cl)[n+](Cc2ccc3ccccc3c2)cn1CCc1cccc2ccccc12.[Br-]` [Compound 18, 4,5-dichloro-1-(2-(naphthalen-1-yl)ethyl)-3-(naphthalen-2-ylmethyl)-imidazolium bromide] yielded an IC50 (HCC827; Homo sapiens, HCC827, 72 h) of 7 µM, an IC50 (NCI-H1975; Homo sapiens, NCI-H1975, 72 h) of 6 µM and an IC50 (NCI-H460; Homo sapiens, NCI-H460, 72 h) of 5 µM. The “water solubility compared to IC23” value ([2]; result in words) was “did not show a significant increase” and the solubility ([2]; water) was 100 µg/mL.
Molecule `CCn1c[n+](Cc2ccc3ccccc3c2)c(Cl)c1Cl.[Br-]` [Compound 1, 4,5-dichloro-1-ethyl-3-(naphthalen-2-ylmethyl)-imidazolium bromide] has an IC50 (HCC827; Homo sapiens, HCC827, 72 h) greater than 30 µM, an IC50 (NCI-H1975; Homo sapiens, NCI-H1975, 72 h) greater than 30 µM and an IC50 (NCI-H460; Homo sapiens, NCI-H460, 72 h) of 26 µM. It also gave an IC50 [1] of no less than 19 µM and a solubility ([2]; water) of 13500 µg/mL.
Molecule `CCCCn1c[n+](Cc2ccc3ccccc3c2)c(Cl)c1Cl.[Br-]` [Compound 4, 1-butyl-4,5-dichloro-3-(naphthalen-2-ylmethyl)-imidazolium bromide] has an IC50 (HCC827; Homo sapiens, HCC827, 72 h) of 12 µM, an IC50 (NCI-H1975; Homo sapiens, NCI-H1975, 72 h) of 10 µM and an IC50 (NCI-H460; Homo sapiens, NCI-H460, 72 h) of 13 µM. It also gave a solubility ([2]; water) of 5700 µg/mL.
For `[Br-].c1ccc2cc(Cn3cc[n+](Cc4ccc5ccccc5c4)c3)ccc2c1` [Compound 12, 1,3-bis(naphthalen-2-ylmethyl)imidazolium bromide], the “stage of apoptosis (Annexin V / PI)” value (NCI-H460 cell line; [4]) was “early stages of apoptosis”, the IC50 (HCC827; Homo sapiens, HCC827, 72 h) was 9 µM and the IC50 (NCI-H1975; Homo sapiens, NCI-H1975, 72 h) was 6 µM. For the same molecule, the IC50 (NCI-H460; Homo sapiens, NCI-H460, 72 h) was 4 µM.
`Clc1c(Cl)[n+](Cc2ccc3ccccc3n2)cn1Cc1ccc2ccccc2c1.[Br-]` [Compound 23, 4,5-dichloro-1-(naphthalen-2-ylmethyl)-3-(quinolin-2-ylmethyl)imidazolium bromide] gave an IC50 (HCC827; Homo sapiens, HCC827, 72 h) of 9 µM, an IC50 (NCI-H1975; Homo sapiens, NCI-H1975, 72 h) of 5 µM and an IC50 (NCI-H460; Homo sapiens, NCI-H460, 72 h) of 10 µM. The “increase in aqueous solubility from IC23” value ([2]; relative to IC23) was no less than 10 fold and the solubility ([2]; water) was 900 µg/mL.
